Sampled rows, rich in hits. Any-hit rate of the full collection: about 9.4%.
Beta apoptosis = beta cell apoptosis inhibition; INS-1E cytokine-induced death, ATP luminescence, 48 h; percent of positive-control rescue, neutral wells zero; protection from apoptosis, % (no concentration beside the values); 300,000 tested, 0.8% active; AID 435005;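 active = Every replicate reaches about 75%, or at least half do and their mean reaches it too, limit read from the data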;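 also: 0% = cytokine-treated negative control wells and 100% = positive control rescue; higher means more ATP so stronger rescue from cytokine killing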
T cruzi inh = T. cruzi replication inhibition; T. cruzi beta-gal in NIH3T3, luminescence, 90 h; inhibition, % (concentration not given with the values); 300,000 tested, 1.4% active; AID 1885;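 active = mean inhibition across valid replicates above about 55%, limit read from the data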;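 also: signal also drops with host cell toxicity which is not excluded here; 0% = plate median of DMSO wells and 100% = zero luminescence signal; higher percent means less beta-gal luminescence so fewer parasites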
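Assay system: NIH/3T3 host cells with β-galactosidase reporter T. cruzi; input: 5,000 host fibroblasts per well; compound: single 50 nL compound addition per well in DMSO; timing: ≥90 h infection period, 3 h prior cell attachment; measured by: GalScreen β-gal luminescence, detergent lysis, 60 min; evaluation: percent inhibition of parasite-derived β-gal signal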
CSC inhib = cancer stem cell inhibition; cancer stem cell-like cells viability, luminescence; inhibition, % at 7.5 µM; 300,000 tested, 1.1% active; AID 2717; in the data active = inhibition above about 75%; tested in HMLE shEcad cells
SKKanGAS inh = inhibitors of SKKanGAS S. pyogenes growth in kanamycin (SK-promoter or general growth effect); BacTiter-Glo, 6 h; 300,000 tested, 1.3% active; inhibition, % at 7.5 µM; AID 1662;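 active = mean replicate score, as percent of positive control median, at least 50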;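 also: strain carries kanamycin resistance gene driven by streptokinase promoter and grows in 40 µg/ml kanamycin; loss of luminescence reflects streptokinase promoter inhibition or plain growth inhibition; 0% = median of DMSO wells and 100% = positive control at its reference dose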
Mdm2 MdmX PPI = human Mdm2/MdmX binding inhibition | SaOS-2 split-luciferase Mdm2/MdmX complementation, luminescence | 330,000 tested, 3% active | inhibition, % at 8 µM;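 active = inhibition of at least 50% at 8 µM in the primary screen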
Lmaj promast = inhibitors of Leishmania major promastigote growth; Leishmania major promastigotes, resazurin fluorescence viability; 200,000 tested, 9% active; AID 1063; inhibition, % at 10 µM; in the data active = inhibition above about 50%;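 also: promastigotes grown with compound for 44 hours at 28 °C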
Mdm2-MdmX conf = confirmation of human Mdm2/MdmX interaction inhibitors; inhibition, % at 8 µM; AID 489028; 10,000 tested, 55% active; Mdm2-MdmX binding, luminescent assay; shares compounds with Mdm2 MdmX PPI; in the data active = inhibition above about 40%
Full FLuc ctr = inhibits full-length luciferase, flagging false Mdm2/MdmX hits. shares compounds with Mdm2 MdmX PPI. SaOS-2 full-length luciferase counterscreen, luminescence. inhibition, % at 8 µM. 6,200 tested, 77% active;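 active = mean inhibition at 8 µM reaching about 37%, which flags the compound as non-specific, limit read from the data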;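 also: p53-null SaOS-2 cells with luciferase driven by a doxycycline-inducible promoter; compound on cells about two nights before reading with doxycycline added after day one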
Numbers without * were called inactive; nt = no result shown.

SMILES | Beta apoptosis | T cruzi inh | CSC inhib | SKKanGAS inh | Mdm2 MdmX PPI | Lmaj promast | Mdm2-MdmX conf | Full FLuc ctr
COc1cc(C(=O)N(C)CC2CCN(CCc3cccc(C(F)(F)F)c3)CC2)ccc1C | -1 | 28 | 4 | -3 | 34 | nt | nt | nt
O=[N+]([O-])c1cc(S(=O)(=O)N2CCCCCC2)ccc1Cl | nt | nt | nt | nt | 36 | 27 | nt | nt
Cc1nnc(N2C(=O)c3cccc4c([N+](=O)[O-])ccc(c34)C2=O)s1 | 1 | -33 | 51 | 0 | 61* | nt | 37 | nt
Cc1cccc(C2CC3(CC(C)(C)NC(=S)N3)Oc3cc(O)ccc32)c1 (stereo not given) | 4 | 25 | 6 | 3 | 5 | 22 | nt | nt
O=C(c1cc2cc([N+](=O)[O-])ccc2oc1=O)N1CCN(C2CCCCC2)CC1 | -3 | -4 | nt | -1 | -4 | -1 | nt | nt
COc1cccc(CNC(=O)C2CCC(CNc3nc(=S)[nH]c4ccccc34)CC2)c1 (stereo not given) | 1 | 12 | 28 | 3 | 61* | -1 | -2 | nt
CC1CC(C)CN(Cc2nc(N)nc(Nc3ccc4ccccc4c3)n2)C1 (stereo not given) | 17 | -18 | 56 | 52* | 62* | 95* | 67* | 57*
CC(C)CN(C(=O)c1ccco1)C1CCS(=O)(=O)C1 (stereo not given) | -2 | -7 | -5 | -2 | 18 | nt | nt | nt
Cc1ccc(C)c2[nH]c(=O)c(C(c3nnnn3C3CCCC3)N3CCOCC3)cc12 (stereo not given) | -4 | 2 | -16 | -5 | 10 | 9 | nt | nt
Cn1nnnc1SCc1cccc2ccccc12 | -7 | 15 | -6 | -3 | -10 | 4 | nt | nt
COc1ccc(Cl)cc1-c1nc(SCC(=O)N(C)C2CCS(=O)(=O)C2)n[nH]1 (stereo not given) | -2 | nt | -16 | nt | 18 | nt | nt | nt
COc1ccccc1C(=O)Nc1ccc(Br)cc1C | -1 | 13 | 0 | 0 | -53 | 5 | nt | nt
CN(C)CCCNC(=O)C[C@H]1C[C@H](C(=O)N2CCCCC2)[C@@]2(CCc3ccccc3)c3[nH]c4ccc(Cl)cc4c3CCN2C1=O | nt | nt | nt | nt | 97* | nt | 91* | 51*
Cc1cccc(C)c1NC(=O)Cn1cc(C=O)c2ccccc21 | 7 | -6 | -12 | 1 | 8 | nt | nt | nt
COc1ccc2c(c1)NC(c1cc(Cl)cc(Cl)c1O)c1cccn1-2 (stereo not given) | nt | nt | nt | nt | 81* | -1 | 16 | nt
Cc1cc(N2CCOCC2)c2c(N)c(Br)cc(C)c2n1 | -13 | 18 | 8 | 5 | 74* | -3 | 71* | 35
Cc1c(C(=O)OCC(=O)Nc2ccc(S(N)(=O)=O)cc2)oc2c1ccc1ccccc12 | nt | -15 | nt | 1 | 52* | 3 | 23 | nt
O=C(N/N=C1/C(=O)c2cccc3cccc1c23)c1ccc(Cl)cc1 | 27 | 30 | 38 | 100* | 59* | 57* | -2 | nt
CC(C)=CCC[C@](C)(O[C@@H]1O[C@H](CO[C@@H]2OC[C@@H](O)[C@H](O)[C@H]2O)[C@@H](O)[C@H](O)[C@H]1O)C1CC[C@]2(C)C1[C@H](O)CC1[C@@]3(C)CC[C@H](O[C@@H]4O[C@H](CO)[C@@H](O)[C@H](O)[C@H]4O)C(C)(C)C3CC[C@]12C (stereo not given in full) | -1 | nt | nt | nt | -6 | nt | nt | nt
CCOc1ccc(NC(=O)C(Cc2ccccc2)N2C(=O)c3cccc4cccc(c34)C2=O)cc1 (stereo not given) | 13 | -13 | 1 | -8 | 50* | -2 | 47* | 98*
CC1=NN(c2ccccc2)C(=O)/C1=C/C=C/c1ccccc1 | nt | 1 | 84* | -1 | 65* | 100* | 52* | 49*
CCOC(=O)c1c(O)c2ccccc2n(CC)c1=O | -1 | -2 | 1 | -7 | 37 | -11 | nt | nt
O=S(=O)(Nc1cccnc1)c1cccc(C(F)(F)F)c1 | -2 | -9 | -4 | -5 | 7 | -8 | nt | nt
COC(=O)c1cc(C(=O)NCc2ccccc2)c(=O)[nH]c1C | -6 | 0 | 21 | 0 | 0 | 2 | nt | nt
COc1ccc(OCC(=O)Nc2ccccc2-c2ccccc2)cc1 | nt | 24 | 53 | -18 | 53* | 30 | 59* | 62*
SMILES | Beta apoptosis | T cruzi inh | CSC inhib | SKKanGAS inh | Mdm2 MdmX PPI | Lmaj promast | Mdm2-MdmX conf | Full FLuc ctr
CCCCNC(=O)NNC(=O)COc1cc(C)cc(C)c1 | 1 | -5 | -1 | -5 | 20 | -5 | nt | nt
Cc1ccc(C(=O)N2CCCCC2)cc1NC1=C(Cl)C(=O)N(Cc2ccccc2)C1=O | nt | nt | nt | nt | 56* | nt | 50* | 64*
COc1ccc(NC(=O)C2CCN(c3cc(-c4ccccc4)nc4ncnn34)CC2)cc1OC | nt | nt | 19 | nt | 54* | 0 | 36 | 60*
O=C(CCCN1C(=O)/C(=C/c2ccccc2Cl)SC1=S)NNC(=O)c1ccccc1Cl | 3 | -26 | 29 | 14 | 56* | 67* | 29 | nt
CC(C)(C)c1ccc(C(CC(=O)O)NC(=O)Cc2ccc(F)cc2)cc1 (stereo not given) | -8 | 4 | 1 | -4 | -20 | 9 | nt | nt
O=C(O)c1ccccc1C(=O)NC1CCCc2ccccc21 (stereo not given) | -2 | -8 | -5 | -1 | 22 | nt | nt | nt
Cc1sc(NC(=O)CSc2nnc(COc3ccc(Cl)cc3)n2C)c(C#N)c1C | 3 | 12 | 6 | -21 | 52* | -3 | 34 | nt
COc1ccc(NC(=O)CCNS(=O)(=O)c2ccc(C)c(C)c2)cc1OC | -11 | -9 | -5 | 1 | 9 | nt | nt | nt
COc1ccc(-c2cccc(-c3cc(=O)oc4cc5c(cc34)OCO5)c2)cc1 | nt | nt | nt | nt | 54* | nt | 24 | nt
COc1ccc(NC(=O)c2nc[nH]c2C(=O)Nc2ccccc2C)cc1 | -8 | 16 | 62 | 19 | 58* | 3 | 54* | 48*
COc1ccc2cc3c(N)nn(C(=O)c4ccccc4[N+](=O)[O-])c3nc2c1 | -22 | 14 | -1 | 8 | 93* | -6 | 87* | 51*
N=c1n(CCN2CCCCC2)c2ccccc2n1CC(O)c1cccc(Br)c1 (stereo not given) | 73 | 35 | 22 | -2 | 98* | 100* | 78* | 34
CCOc1ccccc1Nc1ncnc2ccc(Br)cc12 | -5 | -4 | -8 | -6 | 20 | nt | nt | nt
CCN(CC)C(=O)Cn1cnc2sc(C)c(S(=O)(=O)N3CCC(C)CC3)c2c1=O | -1 | 0 | nt | 3 | 5 | nt | nt | nt
Cc1c(C(=O)Nc2nc3ccccc3[nH]2)oc2ccccc12 | 22 | -6 | -7 | 21 | -195 | 25 | nt | nt
CCOC(=O)C1=C(C)NC(=O)NC1c1cccs1 (stereo not given) | -4 | -7 | 4 | -4 | -4 | 1 | nt | nt
CC(C)n1cnc2c(N(C)c3ccccc3)nc(N(CCN(C)C)Cc3ccccc3)nc21 | 2 | 51 | 5 | 9 | 58* | nt | 25 | nt
COc1cc(C(=O)NC2CCCCC2)ccc1OCc1ccc(Cl)cc1Cl | -1 | 33 | 7 | 7 | 58* | 74* | 12 | nt

Screening data deposited in PubChem BioAssay by several laboratories.
